# Screening data (PubChem)
# Pf Dd2 growth: inhibitors of Plasmodium falciparum Dd2 growth; P. falciparum Dd2 growth, SYBR Green, 72 h; stronger effect = lower value; activity change, % at 10 µM; hit rate 2.3% among 94,000; AID 1159554; in the data active means activity change below about -80%; inconclusive means no clear call, values can overlap the other calls
# IDH1 R132H inh: IDH1 R132H (human) inhibition; O75874; IDH1 R132H reductase, diaphorase/resazurin fluorescence, 60 min; inhibition, % at 10 µM; hit rate 0.18% among 70,000; AID 624101; in the data active means inhibition above about 34%; inconclusive means no clear call, values can overlap the other calls; inactive means below about 11%
# GASC1 inh: blocks human GASC-1 (KDM4C) demethylase activity. Q9H3R0. GST-KDM4C 2-372, H3K9me3 peptide, LANCE TR-FRET. inhibition, % at 12.5 µM. hit rate 0.15% among 96,000;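 active means mean replicate inhibition above about 25%, with at least 55% of replicates also reaching it, limit read from the data, passing the limit was not always enough; inconclusive means only one of those two conditions met; inactive means neither condition met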
# Target sequence (Q9H3R0 2-372 limits assumed): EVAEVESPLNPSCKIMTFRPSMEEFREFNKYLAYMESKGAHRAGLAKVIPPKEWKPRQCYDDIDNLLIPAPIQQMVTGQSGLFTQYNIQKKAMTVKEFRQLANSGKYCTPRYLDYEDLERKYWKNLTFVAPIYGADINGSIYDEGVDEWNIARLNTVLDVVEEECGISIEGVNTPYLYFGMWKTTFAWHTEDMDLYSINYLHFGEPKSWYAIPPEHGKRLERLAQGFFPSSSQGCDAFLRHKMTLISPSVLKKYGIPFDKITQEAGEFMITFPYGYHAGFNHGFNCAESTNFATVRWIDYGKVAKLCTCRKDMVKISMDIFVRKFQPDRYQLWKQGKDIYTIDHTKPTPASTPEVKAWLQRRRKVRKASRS
#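 reagent = H3K9me3 peptide substrate, Fe(II), 2-oxoglutarate | system = GST-tagged GASC-1 (JMJD2C) catalytic fragment, aa 2-372 | amount = enzyme final amount 10 nM | read-out = Fall in 671/618 emission ratio as inhibition | medium = HEPES buffer, pH 7.5, plus ascorbate | schedule = 30 min reaction, 60 min detection, RT | measured by = LANCE TR-FRET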
# T cruzi growth: inhibitors of T. cruzi proliferation. T. cruzi beta-gal in NIH3T3, GalScreen luminescence, 90 h. inhibition, % at 8.34 µM. hit rate 5.9% among 77,000;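 active means mean inhibition above about 93%, with at least 55% of replicates each passing it, limit read from the data, passing the limit was not always enough; inconclusive means only one of those two conditions holds; inactive means neither condition holds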
# Numbers stand for hits; . = inactive; ? = inconclusive; / = no result shown; ! = a repeat was not active. This is a sample that favours compounds with a hit; in the whole collection about 5.9% have one here.
SMILES,Pf Dd2 growth,IDH1 R132H inh,GASC1 inh,T cruzi growth
C[C@H]1CN([C@@H](C)CO)C(=O)c2cc(-c3ccncc3)cnc2O[C@H]1CN(C)C(=O)C1CC1,.,/,.,.
Cc1ccc(S(=O)(=O)Nc2ccc3c(c2)C(=O)N([C@H](C)CO)C[C@H](C)[C@H](CN(C)C(=O)Cc2ccccc2)OCCCC[C@@H](C)O3)cc1,.,/,.,/
C[C@@H]1CN([C@H](C)CO)C(=O)c2cc(NS(C)(=O)=O)ccc2O[C@@H](C)CCCCO[C@@H]1CN(C)Cc1ccc(C(F)(F)F)cc1,.,.,.,.
CCC(=O)N1[C@H](C(=O)NCCCN(C)C)[C@@H](CO)[C@@H]2Cn3c(ccc(-c4ccccc4OC)c3=O)[C@@H]21,/,/,.,.
O=C(N[C@H]1CC[C@@H](CCNS(=O)(=O)c2ccc(Cl)cc2)O[C@H]1CO)c1cccnc1,.,.,.,.
C[C@@H]1CN([C@H](C)CO)S(=O)(=O)c2ccc(C#Cc3ccncc3)cc2O[C@H]1CN(C)S(=O)(=O)c1ccc(F)cc1,-86,.,.,.
Cc1ccccc1-c1ccccc1[C@H]1[C@@H](C#N)N(C(=O)c2ccccc2)[C@@H]1CO,-93,/,/,/
C[C@@H]1CN([C@@H](C)CO)C(=O)c2cccc(NS(=O)(=O)c3ccccc3)c2O[C@@H]1CN(C)Cc1ccc(C(=O)Nc2ccccc2N)cc1,-92,/,.,.
C[C@H](O)C#Cc1cnc2c(c1)C(=O)N([C@@H](C)CO)C[C@@H](C)[C@H](CN(C)C(=O)Nc1ccc(F)cc1)O2,.,/,/,.
C[C@@H]1CCCCO[C@@H](CN(C)C(=O)Nc2cccc3ccccc23)[C@@H](C)CN([C@@H](C)CO)C(=O)c2cc(NC(=O)Nc3cccc4ccccc34)ccc2O1,-83,/,.,.
O=C(C[C@H]1CC[C@H]2[C@@H](COC[C@H](O)CN2S(=O)(=O)c2cccc(Cl)c2)O1)NCCCN1CCOCC1,.,/,.,/
C[C@@H]1CCCCO[C@@H](CN(C)C(=O)c2ccccc2)[C@H](C)CN([C@H](C)CO)C(=O)c2cc(NC(=O)Nc3cccc4ccccc34)ccc2O1,.,/,.,102.1
COc1ccc2c3c(n(C)c2c1)[C@@H](CO)N(C(=O)Nc1ccc(F)cc1)CC31CN(C(=O)c2ccc3c(c2)OCO3)C1,-87.2,/,.,/
C[C@@H]1CN([C@@H](C)CO)C(=O)c2cc(NC(=O)CCCN(C)C)ccc2O[C@@H]1CN(C)S(=O)(=O)c1ccc(Cl)cc1,.,.,.,.
OC[C@@H]1[C@H](c2ccccc2)C2(CN(CC3CC3)C2)N1Cc1nccs1,.,/,.,/
C[C@@H]1CN([C@H](C)CO)C(=O)c2cc(C#CCc3ccccc3)cnc2O[C@H]1CN(C)C(=O)C1CCCCC1,-83,.,.,.
C[C@@H]1CCCCO[C@@H](CN(C)C(=O)Nc2ccc(F)cc2)[C@H](C)CN([C@H](C)CO)C(=O)c2cc(NS(=O)(=O)c3cccs3)ccc2O1,-85.9,.,.,.
C[C@H]1CN([C@@H](C)CO)C(=O)c2ccccc2-c2ccccc2CO[C@H]1CN(C)Cc1ccc(Oc2ccccc2)cc1,-87,/,.,/
CCC(=O)N1CCCCN2[C@H](CO)[C@H](c3ccc(C#Cc4ccccc4F)cc3)[C@H]2C1,.,/,.,.
C[C@@H]1CN([C@H](C)CO)C(=O)c2cccc(NC(=O)c3ccc(-c4nccs4)cc3)c2O[C@@H]1CN(C)Cc1ccc(C(F)(F)F)cc1,.,.,.,.
COc1ccc2c3c(n(C)c2c1)[C@H](CO)N(C(=O)Nc1ccc(F)cc1)CC31CCN(S(=O)(=O)c2cccc(F)c2)CC1,-88,/,.,/
COc1ccc(S(=O)(=O)N2CCC3(CC2)CN(Cc2ccncc2)[C@H](CO)c2[nH]c4cc(OC)ccc4c23)cc1,-88,/,.,/
C[C@H]1CN([C@@H](C)CO)C(=O)c2cccc(NS(C)(=O)=O)c2O[C@@H]1CN(C)Cc1ccc(-c2ccccc2)cc1,-84,/,.,.
CCn1c(SCC(=O)Nc2ccc(F)c(F)c2F)nnc1-c1ccccc1O,/,.,/,/
CO[C@@H]1CN(C)C(=O)c2cc(NC(=O)Nc3ccccc3)ccc2OC[C@@H](C)N(C(=O)CN(C)C)C[C@@H]1C,.,.,.,.
SMILES,Pf Dd2 growth,IDH1 R132H inh,GASC1 inh,T cruzi growth
C[C@H]1CN([C@@H](C)CO)C(=O)c2c(c3ccccc3n2C)-c2ccccc2CO[C@H]1CN(C)S(=O)(=O)c1ccc(Cl)cc1,-86,.,.,.
C[C@@H]1CN([C@@H](C)CO)C(=O)c2c(c3ccccc3n2C)-c2ccccc2CO[C@@H]1CN(C)Cc1cccc(C(F)(F)F)c1,-90,/,.,/
C[C@@H]1CN([C@H](C)CO)C(=O)Cc2cc(NC(=O)Nc3ccccc3)ccc2O[C@@H]1CN(C)S(=O)(=O)c1ccc(F)cc1,.,.,.,.
COc1cccc(CN2CC3(CN(C)C3)c3c([nH]c4cc(OC)ccc34)[C@@H]2CO)c1,.,/,.,/
C[C@H](CO)N1C[C@H](C)[C@H](CN(C)Cc2ccc(F)cc2)Oc2cc(C#CCN(C)C)ccc2S1(=O)=O,.,.,42,.
CCC(=O)Nc1ccc2c(c1)OC[C@H](C)N(CC1CCOCC1)C[C@H](C)[C@H](OC)CN(C)C2=O,.,.,44,.
C[C@H](CO)N1C[C@H](C)[C@@H](CN(C)Cc2ccc(Cl)c(Cl)c2)Oc2ccc(NS(=O)(=O)c3ccc(Cl)cc3)cc2CC1=O,.,.,.,.
CCCNC(=O)N1C[C@H](C)[C@H](OC)CN(C)C(=O)c2cc(NS(=O)(=O)CC)ccc2OC[C@H]1C,/,.,.,.
COc1ccc(CN(C)C[C@H]2Oc3ccc(NC(=O)Nc4c(C)noc4C)cc3CC(=O)N([C@@H](C)CO)C[C@H]2C)cc1,.,.,.,.
C[C@@H]1CN([C@H](C)CO)C(=O)Cc2cc(NC(=O)C3CCCCC3)ccc2O[C@H]1CN(C)CC1CCCCC1,.,.,.,.
O=C(C1CCCC1)N1CC[C@@H]2[C@H]1c1cc(-c3cccc(F)c3)ccc1N[C@@H]2CO,-82,/,.,/
COC(=O)c1ccc(CN2CC(=O)N3[C@H](CO)[C@@H](c4ccc(-c5ccccc5F)cc4)[C@H]3C2)cc1,-83.2,/,.,/
C[C@@H]1CN([C@@H](C)CO)C(=O)c2cc(NC(=O)c3ccncc3)ccc2O[C@@H](C)CCCCO[C@@H]1CN(C)C(=O)Nc1cccc2ccccc12,-84,.,.,.
C[C@@H]1CN([C@H](C)CO)S(=O)(=O)c2ccc(C#CC3CC3)cc2O[C@H]1CN(C)C(=O)Cc1ccncc1,.,.,.,.
COc1ccc2c3c([nH]c2c1)[C@H](CO)NCC31CCN(S(=O)(=O)c2ccccc2)CC1,.,/,.,/
CCS(=O)(=O)N1CC2(C1)CN(S(=O)(=O)c1ccc(C)cc1)[C@@H](CO)c1[nH]c3cc(OC)ccc3c12,.,/,.,/
C[C@@H]1CN([C@H](C)CO)C(=O)c2cc(NC(=O)Nc3ccccc3)ccc2O[C@@H](C)CCCCO[C@@H]1CN(C)Cc1ccc(C(F)(F)F)cc1,-85,.,.,.
COc1ccc(NC(=O)N2[C@@H]3CNC[C@H]2C3c2ccc(-c3ccc(OC)cc3)cc2)cc1 (stereo partly drawn),.,/,.,/
C[C@H]1CN([C@@H](C)CO)S(=O)(=O)c2ccc(C#CC3CC3)cc2O[C@H]1CN(C)Cc1ccccc1,.,.,.,.
C[C@H](CO)N1C[C@H](C)[C@@H](CN(C)Cc2cccnc2)Oc2cc(-c3ccccc3F)ccc2S1(=O)=O,.,.,.,.
